Assay results published in ChEMBL document CHEMBL4689842, “EUbOPEN Chemogenomics Library wave 1” (2021).

Test system: Fibroblast
Assay: Multiplex assay against human fibroblast
Format: toxicity, cell-based
How it was run: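 On a CQ1 microscope at 37°C and 5% CO2, live cells were imaged after compound addition. They had been stained at seeding with Hoechst33342, BioTracker Green Microtubule Cytoskeleton Dye, MitoTracker Red and Annexin V Alexa Fluor 680. CellPathfinder machine-learning gating assigned cells to Hoechst high-intensity objects or normal cells, normal cells to healthy, pyknosed or fragmented nuclei, and pyknosed cells to mitotic or apoptotic. Tubulin, mitochondrial-mass and membrane-permeability phenotypes are per cents of healthy-nucleus cells.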

[1] = 12 h, 1 µM, compound concentration 1 uM, replicate 1
[2] = 12 h, 1 µM, compound concentration 1 uM, replicate 2
[3] = 12 h, 10 µM, compound concentration 10 uM, replicate 1
[4] = 12 h, 10 µM, compound concentration 10 uM, replicate 2
[5] = 24 h, 1 µM, compound concentration 1 uM, replicate 1
[6] = 24 h, 1 µM, compound concentration 1 uM, replicate 2
[7] = 24 h, 10 µM, compound concentration 10 uM, replicate 1
[8] = 24 h, 10 µM, compound concentration 10 uM, replicate 2

## C=CC(=O)Nc1cccc(Sc2nc(Nc3ccc(N4CCN(C)CC4)cc3)ncc2Cl)c1
[1]
  Population Apoptotic (%): 35%
  Population Fragmented Nuclei (%): 28%
  Population Healthy Nuclei (%): 17%
  Population Hoechst High Intensity Objects (%): 13%
  Population Membrane Permeable-Phenotype (%): 5%
  Population Mitochondria Different-Phenotype (%): 50%
  Population Mitotic Cells (%): 65%
  Population Normal (%): 86%
  Population Pyknosed Nuclei (%): 53%
  Population Tubulin-Different-Phenotype (%): 50%
  Total Cell Count: 130
[2]
  Population Apoptotic (%): 69%
  Population Fragmented Nuclei (%): 48%
  Population Healthy Nuclei (%): 6%
  Population Hoechst High Intensity Objects (%): 20%
  Population Membrane Permeable-Phenotype (%): 0%
  Population Mitochondria Different-Phenotype (%): 33%
  Population Mitotic Cells (%): 30%
  Population Normal (%): 79%
  Population Pyknosed Nuclei (%): 46%
  Population Tubulin-Different-Phenotype (%): 66%
  Total Cell Count: 63
[3]
  Population Apoptotic (%): 79%
  Population Fragmented Nuclei (%): 34%
  Population Healthy Nuclei (%): 49%
  Population Hoechst High Intensity Objects (%): 15%
  Population Membrane Permeable-Phenotype (%): 6%
  Population Mitochondria Different-Phenotype (%): 5%
  Population Mitotic Cells (%): 20%
  Population Normal (%): 84%
  Population Pyknosed Nuclei (%): 15%
  Population Tubulin-Different-Phenotype (%): 9%
  Total Cell Count: 290
[4]
  Population Apoptotic (%): 100%
  Population Fragmented Nuclei (%): 62%
  Population Healthy Nuclei (%): 36%
  Population Hoechst High Intensity Objects (%): 33%
  Population Membrane Permeable-Phenotype (%): 7%
  Population Mitochondria Different-Phenotype (%): 7%
  Population Mitotic Cells (%): 0%
  Population Normal (%): 66%
  Population Pyknosed Nuclei (%): 1%
  Population Tubulin-Different-Phenotype (%): 25%
  Total Cell Count: 116
[5]
  Population Apoptotic (%): 74%
  Population Fragmented Nuclei (%): 53%
  Population Healthy Nuclei (%): 6%
  Population Hoechst High Intensity Objects (%): 7%
  Population Mitochondria Different-Phenotype (%): 57%
  Population Mitotic Cells (%): 25%
  Population Normal (%): 92%
  Population Pyknosed Nuclei (%): 40%
  Population Tubulin-Different-Phenotype (%): 71%
  Total Cell Count: 126
[6]
  Population Apoptotic (%): 90%
  Population Fragmented Nuclei (%): 70%
  Population Healthy Nuclei (%): 5%
  Population Hoechst High Intensity Objects (%): 23%
  Population Membrane Permeable-Phenotype (%): 0%
  Population Mitochondria Different-Phenotype (%): 0%
  Population Mitotic Cells (%): 10%
  Population Normal (%): 76%
  Population Pyknosed Nuclei (%): 25%
  Population Tubulin-Different-Phenotype (%): 50%
  Total Cell Count: 52
[7]
  Population Apoptotic (%): 80%
  Population Fragmented Nuclei (%): 34%
  Population Healthy Nuclei (%): 50%
  Population Hoechst High Intensity Objects (%): 17%
  Population Membrane Permeable-Phenotype (%): 5%
  Population Mitochondria Different-Phenotype (%): 5%
  Population Mitotic Cells (%): 20%
  Population Normal (%): 82%
  Population Pyknosed Nuclei (%): 14%
  Population Tubulin-Different-Phenotype (%): 11%
  Total Cell Count: 285
[8]
  Population Apoptotic (%): 0%
  Population Fragmented Nuclei (%): 65%
  Population Healthy Nuclei (%): 34%
  Population Hoechst High Intensity Objects (%): 34%
  Population Membrane Permeable-Phenotype (%): 20%
  Population Mitochondria Different-Phenotype (%): 4%
  Population Mitotic Cells (%): 0%
  Population Normal (%): 65%
  Population Pyknosed Nuclei (%): 0%
  Population Tubulin-Different-Phenotype (%): 16%
  Total Cell Count: 111
